Bioassay records deposited in PubChem by several laboratories.
Most compounds without a hit are left out; they make up all but 1.3% or so of the library.
procasp7 counter – counter-screen for procaspase-3 activators: activators of human procaspase-7. activation, % at 8.5 µM. actives 0.093% (n = 330,000). recombinant procaspase-7, Ac-DEVD-pNA absorbance 405 nm; D23A/D198A/D206A triple mutant, cannot self-cleave; scale: DMSO 0, 5 µM enzyme 100. P55210;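 active means percent activation above the screen-wide mean plus 3 SD, cut at about 25% in these data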
Target sequence (P55210 whole entry D23A/D198A/D206A): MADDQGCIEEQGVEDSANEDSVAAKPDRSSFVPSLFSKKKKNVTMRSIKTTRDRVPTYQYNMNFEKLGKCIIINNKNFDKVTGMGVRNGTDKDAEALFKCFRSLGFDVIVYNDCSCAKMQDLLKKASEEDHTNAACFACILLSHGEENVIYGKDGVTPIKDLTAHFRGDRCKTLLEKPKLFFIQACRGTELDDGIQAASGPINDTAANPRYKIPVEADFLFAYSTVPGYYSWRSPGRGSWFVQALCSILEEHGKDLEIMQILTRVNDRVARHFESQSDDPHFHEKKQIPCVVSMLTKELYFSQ
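Assay system: Uncleavable procaspase-7 mutant enzyme | Input: 2 µM procaspase-7 mutant as dispensed | Timing: 1 h compound preincubation, 2 h substrate cleavage, 25 °C | Repeats: One well per compound | Control set: DMSO wells as 0%, DMSO with 5 µM added PC-7 as 100% | Technique: Epi-absorbance of released pNA at 405 nm, two timepoints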
CHT allo act – human CHT allosteric activation; actives 0.49% (n = 310,000); CHT-expressing cells, membrane potential dye, choline EC20; stronger effect = higher value; LV-AA mutant CHT in HEK293 cells; Q9GZV3; AID 488977; B-score at 10 µM;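 active means initial fluorescence not abnormally high and integrated response B-score, plate-corrected, over 3 SD above library mean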
procasp3 activ – activators of human procaspase-3; P42574; activation, % at 8.5 µM; recombinant procaspase-3 D3A, Ac-DEVD-pNA absorbance 405 nm; actives 0.11% (n = 330,000); AID 463141;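 active means activation above the mean of all tested compounds plus 3 SD, cut at about 21% in these data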
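Evaluation: percent activation relative to control range; Material: Procaspase-3 D3A mutant, all three cleavage aspartates alanine; Compound: single dose, 8.5 µM nominal compound, 0.8% DMSO; Replication: one well per compound; Signal: absorbance at 405 nm, 0 and 120 min; Schedule: 1 h preincubation plus 2 h reaction at 25 °C.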
CHT block – inhibitors of human choline transporter CHT; Q9GZV3; CHT-expressing cells, membrane potential dye, choline response; stronger effect = lower value; B-score at 10 µM; actives 0.86% (n = 310,000); AID 488975;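 active means B-score over 3 SD under the library average, and starting fluorescence ratio not unusually high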;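 further: choline stimulus applied at its EC90 after an EC20 pre-addition; B-score computed on integrated fluorescence ratio after choline addition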
CHT activ conf – human CHT activation, confirmatory screen | shares compounds with CHT allo act | CHT-expressing cells, membrane potential dye fluorescence (FDSS); % of choline EC20–EC90 response window; HEK293 expressing CHT LV-AA mutant; choline added at its EC20 | activation, % at 10 µM | actives 91% (n = 2,500) | AID 504833;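 active means primary screen active, with duplicate mean activation above negative control mean plus 3 SD, cut at about 11% in these data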
HEK293 MP dye – CHT activator counter-screen hit in parental HEK293 cells. shares compounds with CHT allo act. membrane potential dye fluorescence (FDSS); measured after EC20 choline addition. ratio readout change at 10 µM, hits read low. actives 62% (n = 2,500);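 active means duplicate-averaged ratio beyond 3 SD from buffer wells, up or down, though filed actives are nearly all decreases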
A number is an active result; – = inactive; · = no result given.

SMILES	procasp7 counter	CHT allo act	procasp3 activ	CHT block	CHT activ conf	HEK293 MP dye
CCOC(=O)c1sc(NC(=O)Cc2ccccc2OC)nc1C	–	–	–	–	15	–
C(=N\Nc1ccc2nncn2n1)/c1ccccn1	–	–	–	–	23.6	-53.7
Cc1ccc(-n2c(C)cc(/C=N/NC(N)=S)c2C)cc1	–	14	–	–	33	–
Cc1cc(C)n2[nH]c(=O)c(N=Nc3cccc(C(F)(F)F)c3)c2n1	–	7.2	–	–	37	-74
CCN(CC)C(=S)SCC(=O)Nc1ncc2c(n1)CCCC2=O	–	–	–	–	·	·
C#CCOCCOCCOCCNc1nc(N2CCN(C(=O)CCCCCCCCCCNC(=O)[C@H](CCCCN)n3cc(C)nn3)CC2)nc(N2CCN(C(=O)CCCCCCCCCCNC(=O)[C@@H]([C@H](C)O)n3cc(C)nn3)CC2)n1	–	–	–	–	–	-40
O=C(c1ccc(CS(=O)c2ccccc2Cl)o1)N1CCOCC1 (stereo not given)	–	–	–	–	·	·
COc1ccc2c(c1)c(C(=O)CN1CCCCC1)c(C)n2C	–	–	–	–	43.9	-51.4
COc1ccc(C(=O)N/N=C/c2cc3ccccc3[nH]c2=O)cc1	–	–	–	–	29.4	-31.7
CCCC(CCC)C(=O)Nc1ccc2c(c1)N(C(=O)CCN1CCN(C)CC1)c1ccccc1CC2	–	6.8	–	–	19	–
Cc1nnc2n(C)c(=O)c3c4c(sc3n12)COC(C)(C)C4	–	6.5	–	–	74	-72
CC(=O)N1CCN(c2ncnc3sc(-c4ccccc4)cc23)CC1	–	–	–	–	·	·
COCCN(C(=S)Nc1ccc(OC)cc1)C(C)c1cccs1 (stereo not given)	–	8.1	–	–	–	–
COc1ccc(/C=C/C(=O)NC(=S)Nc2ccc(S(=O)(=O)N=C(N)N)cc2)cc1OC	–	–	–	–	·	·
O=S(=O)(Nc1nc2ccccc2nc1NCc1ccco1)c1ccccc1	–	–	–	–	·	·
CCOCCCN(C(=O)Cn1nnc(-c2ccc(OC)c(OC)c2)n1)C(C(=O)NCC1CCCO1)c1ccc(F)cc1 (stereo not given)	–	–	–	–	·	·
O=C(NC1CCCC1)c1ccc(CS(=O)(=O)Cc2ccccc2F)o1	–	–	–	–	·	·
O=C(Nc1c(C(=O)N2CCC(N3CCCCC3)CC2)oc2ccccc12)c1c(F)cccc1F	–	–	–	–	·	·
CCN1CCN(c2c(Cl)cccc2NC(=O)c2ccc([N+](=O)[O-])cc2)CC1	–	12	–	–	53	-67
O=C(CN1CCc2ccccc2C1)Nc1ccccc1C(=O)NC1CC1	–	·	–	·	·	·
COCCNC(=O)c1cc2c(=O)n(C)c3ccccc3c2n1C	–	–	–	–	·	·
CCCN1C(=O)c2ccc(C(=O)Nc3cc(C)on3)cc2C1=O	–	–	–	–	21	-27
CCCCn1c(=N)n(CC(O)c2ccccc2)c2ccccc21 (stereo not given)	–	–	–	–	·	·
CCOc1ccc(OCCOC(=O)C2CCN(S(=O)(=O)c3ccc(C)c(C)c3)CC2)cc1	–	–	–	–	·	·
CC(C)(C)OC(=O)C[C@H]1C/C=C\C[C@@H](CC(=O)N[C@@H](CO)Cc2ccccc2)C(=O)NC[C@H](c2ccccc2)OC1=O	–	·	–	·	·	·
SMILES	procasp7 counter	CHT allo act	procasp3 activ	CHT block	CHT activ conf	HEK293 MP dye
Cn1nnc2c[n+](CC(=O)c3ccc(Cl)cc3)cc(Br)c21	–	–	–	–	59	-89
CCN(CC)CCOC(=O)c1ccc(NC(=S)NC(=O)/C=C/c2ccco2)cc1	–	–	–	–	·	·
CCc1c(C)c(C#N)c2nc3ccccc3n2c1NC	–	–	–	–	·	·
Cn1c(C(=O)NCCCN2CCCCCC2)cc2c(=O)n(C)c3ccccc3c21	–	–	–	–	·	·
NC(=O)C1Cc2ccccc2CN1C(=O)c1nn(Cc2ccccc2)c(=O)c2ccccc12 (stereo not given)	–	·	–	·	·	·
COCCNC(=S)N(CCO)Cc1cc2cc3c(cc2[nH]c1=O)OCCO3	–	–	–	–	·	·
Cc1cc(NCCNC2=CC(=O)CCC2)nc2ccccc12	–	–	–	–	48	-47
